Legend:
Arginase-1 (Bos taurus) = target: T1, Arginase-1 (Bos taurus) (UniProt Q2KJ64); assay: Inhibition of bovine liver arginase at 1 mM using L-arginine as substrate measured after 30 mins by colder reagent based microplate reader assay relative to control
T1 sequence (whole entry): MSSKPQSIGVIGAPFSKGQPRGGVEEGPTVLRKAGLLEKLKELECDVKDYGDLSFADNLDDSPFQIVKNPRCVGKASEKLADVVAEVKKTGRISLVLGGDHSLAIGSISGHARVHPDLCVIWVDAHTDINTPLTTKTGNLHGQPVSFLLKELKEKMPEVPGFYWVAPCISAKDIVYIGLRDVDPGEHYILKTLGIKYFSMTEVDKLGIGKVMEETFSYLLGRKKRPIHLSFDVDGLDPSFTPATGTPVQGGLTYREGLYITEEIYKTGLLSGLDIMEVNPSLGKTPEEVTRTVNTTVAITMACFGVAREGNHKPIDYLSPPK
In short: (§1)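 Each enzyme (arginase, nNOS, eNOS, iNOS) tested with inhibitor at 1 mM; percent inhibition given as the mean ± SD of at least three independent experiments.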

[1] = target: T2, N(G),N(G)-dimethylarginine dimethylaminohydrolase 1 (Homo sapiens, UniProt O94760); assay: Inhibition of 6xHis-tagged recombinant human DDAH1 expressed in Escherichia coli BL21 cells using NMMA as substrate measured after 30 mins by colder reagent based microplate reader assay
In short: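 Ki against hDDAH-1, given as the mean ± SD of at least two independent experiments.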

[2] = target: Nitric oxide synthase 1 (Homo sapiens) (UniProt P29475); assay: Inhibition of neuronal NOS (unknown origin) assessed as formation of methemoglobin from oxyhemoglobin at 1 mM using L-arginine as substrate in presence of oxyhemoglobin and NADPH by UV-vis spectrophotometry relative to control; in short: as §1
[3] = target: Nitric oxide synthase, inducible (Homo sapiens) (UniProt P35228); assay: Inhibition of iNOS (unknown origin) assessed as formation of methemoglobin from oxyhemoglobin at 1 mM using L-arginine as substrate in presence of oxyhemoglobin and NADPH by UV-vis spectrophotometry relative to control; in short: as §1
[4] = target: T3, Nitric oxide synthase 3 (Homo sapiens) (UniProt P29474); assay: Inhibition of endothelial NOS (unknown origin) assessed as formation of methemoglobin from oxyhemoglobin at 1 mM using L-arginine as substrate in presence of oxyhemoglobin and NADPH by UV-vis spectrophotometry relative to control; in short: as §1
T3 sequence (whole entry): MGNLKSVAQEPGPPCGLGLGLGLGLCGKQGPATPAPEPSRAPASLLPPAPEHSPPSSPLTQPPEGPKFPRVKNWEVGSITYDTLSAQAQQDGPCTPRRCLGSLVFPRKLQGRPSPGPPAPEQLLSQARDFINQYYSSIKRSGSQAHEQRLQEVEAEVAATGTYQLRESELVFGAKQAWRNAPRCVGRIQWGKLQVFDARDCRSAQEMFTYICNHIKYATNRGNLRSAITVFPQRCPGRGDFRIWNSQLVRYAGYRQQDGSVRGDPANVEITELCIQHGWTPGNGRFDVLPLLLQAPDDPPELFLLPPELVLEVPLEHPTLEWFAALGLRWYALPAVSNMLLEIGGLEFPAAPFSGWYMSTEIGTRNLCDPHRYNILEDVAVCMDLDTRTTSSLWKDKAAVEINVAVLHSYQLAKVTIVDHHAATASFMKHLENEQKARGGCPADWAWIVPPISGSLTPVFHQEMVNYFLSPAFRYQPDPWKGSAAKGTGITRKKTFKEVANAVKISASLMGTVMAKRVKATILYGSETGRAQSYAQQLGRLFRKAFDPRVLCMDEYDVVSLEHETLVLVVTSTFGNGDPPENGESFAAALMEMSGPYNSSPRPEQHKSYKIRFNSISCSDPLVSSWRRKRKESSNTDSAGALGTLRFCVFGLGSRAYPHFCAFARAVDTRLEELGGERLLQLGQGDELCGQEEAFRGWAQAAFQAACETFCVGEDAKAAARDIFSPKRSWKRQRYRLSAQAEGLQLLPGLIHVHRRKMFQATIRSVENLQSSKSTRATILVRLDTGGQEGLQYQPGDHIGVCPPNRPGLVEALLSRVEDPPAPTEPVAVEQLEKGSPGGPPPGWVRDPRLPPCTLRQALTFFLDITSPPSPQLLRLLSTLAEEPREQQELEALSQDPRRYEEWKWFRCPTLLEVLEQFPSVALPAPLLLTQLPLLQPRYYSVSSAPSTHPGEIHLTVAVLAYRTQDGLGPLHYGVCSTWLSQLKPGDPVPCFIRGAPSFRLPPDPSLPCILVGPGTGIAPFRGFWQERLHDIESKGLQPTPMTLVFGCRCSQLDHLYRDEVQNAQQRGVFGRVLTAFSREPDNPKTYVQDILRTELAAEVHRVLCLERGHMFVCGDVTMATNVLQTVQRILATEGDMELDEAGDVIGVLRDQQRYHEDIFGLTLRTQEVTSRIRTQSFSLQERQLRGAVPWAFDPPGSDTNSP

[5] = target: T2, N(G),N(G)-dimethylarginine dimethylaminohydrolase 1; assay: Inhibition of 6xHis-tagged recombinant human DDAH1 expressed in Escherichia coli BL21 cells at 1 mM using NMMA as substrate measured after 30 mins by colder reagent based microplate reader assay
[6] = target: T4, Mitochondrial amidoxime reducing component 2 (Homo sapiens, UniProt Q969Z3); assay: Substrate activity at human recombinant mARC2 expressed in Escherichia coli assessed as enzyme-mediated N-(4-Aminobutyl)-N'-(2-methoxyethyl)guanidine formation at 3 mM and pH 6 preincubated for 3 mins followed by NADH addition measured after 20 mins under aerobic conditions by RP-HPLC analysis; type: ADME; conditions: pH 6, 20 min, 3000 µM
T4 sequence (Q969Z3 whole entry): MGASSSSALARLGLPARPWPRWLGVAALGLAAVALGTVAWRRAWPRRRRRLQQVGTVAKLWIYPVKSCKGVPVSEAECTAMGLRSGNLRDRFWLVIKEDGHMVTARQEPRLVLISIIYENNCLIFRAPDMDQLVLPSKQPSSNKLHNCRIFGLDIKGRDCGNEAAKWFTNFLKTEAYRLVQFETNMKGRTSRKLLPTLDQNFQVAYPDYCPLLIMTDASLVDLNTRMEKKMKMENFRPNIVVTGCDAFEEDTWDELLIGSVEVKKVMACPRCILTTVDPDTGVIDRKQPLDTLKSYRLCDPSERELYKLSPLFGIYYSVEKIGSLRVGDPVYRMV
In short: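 Incubation used the reconstituted, heterologously expressed human mARC-2 N-reductive system. The guanidine product was measured by HPLC after precolumn derivatization with o-phthalaldehyde.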

[7] = Prodrug conversion in porcine liver homogenate assessed as formation of N-(4-Aminobutyl)-N'-(2-methoxyethyl)guanidine formation at 3 mM and pH 6 preincubated for 3 mins followed by NADH addition measured after 20 mins under aerobic conditions by RP-HPLC analysis; type: ADME, tissue-based, Sus scrofa; conditions: pig, tissue homogenate, pH 6, 20 min, 3000 µM
In short: (§2)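 Prodrug incubated with porcine liver subcellular fractions (homogenate, mitochondria, outer mitochondrial membrane vesicles). The formed guanidine was quantified by HPLC after precolumn o-phthalaldehyde derivatization. Data are means ± SD of biological triplicates.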

[8] = Prodrug conversion in porcine liver mitochondria assessed as N-(4-Aminobutyl)-N'-(2-methoxyethyl)guanidine formation at 3 mM and pH 6 preincubated for 3 mins followed by NADH addition measured after 20 mins under aerobic conditions by RP-HPLC analysis; type: ADME, Sus scrofa; conditions: pig, pH 6, 20 min, 3000 µM; in short: as §2
[9] = Chemical stability of compound at 250 uM in phosphate buffer at pH 2 to 9 and 37 degree C after 24 hrs by RP-HPLC analysis; type: physicochemical; conditions: pH 2, 24 h
[10] = Prodrug conversion in porcine liver mitochondrial membrane vesicles assessed as N-(4-Aminobutyl)-N'-(2-methoxyethyl)guanidine formation at 3 mM and pH 6 preincubated for 3 mins followed by NADH addition measured after 20 mins under aerobic conditions by RP-HPLC analysis; type: ADME, cell membranes, Sus scrofa, Mitochondrial membrane vesicle; conditions: pig, pH 6, 20 min, 3000 µM; in short: as §2
HEK-293T [11] = assay: Cytotoxicity against human HEK293T cells assessed as effect on cell viability by measuring ATP content at 0.1 to 1000 uM incubated for overnight by CellTiter-Glo luminescent analysis; type: cell-based
HEK-293T [12] = assay: Cytotoxicity against human HEK293T cells assessed as effect on cell number at 0.1 to 1000 uM incubated for overnight by DAPI staining based analysis

Nitric oxide synthase, inducible (Homo sapiens), sequence (P35228 whole entry): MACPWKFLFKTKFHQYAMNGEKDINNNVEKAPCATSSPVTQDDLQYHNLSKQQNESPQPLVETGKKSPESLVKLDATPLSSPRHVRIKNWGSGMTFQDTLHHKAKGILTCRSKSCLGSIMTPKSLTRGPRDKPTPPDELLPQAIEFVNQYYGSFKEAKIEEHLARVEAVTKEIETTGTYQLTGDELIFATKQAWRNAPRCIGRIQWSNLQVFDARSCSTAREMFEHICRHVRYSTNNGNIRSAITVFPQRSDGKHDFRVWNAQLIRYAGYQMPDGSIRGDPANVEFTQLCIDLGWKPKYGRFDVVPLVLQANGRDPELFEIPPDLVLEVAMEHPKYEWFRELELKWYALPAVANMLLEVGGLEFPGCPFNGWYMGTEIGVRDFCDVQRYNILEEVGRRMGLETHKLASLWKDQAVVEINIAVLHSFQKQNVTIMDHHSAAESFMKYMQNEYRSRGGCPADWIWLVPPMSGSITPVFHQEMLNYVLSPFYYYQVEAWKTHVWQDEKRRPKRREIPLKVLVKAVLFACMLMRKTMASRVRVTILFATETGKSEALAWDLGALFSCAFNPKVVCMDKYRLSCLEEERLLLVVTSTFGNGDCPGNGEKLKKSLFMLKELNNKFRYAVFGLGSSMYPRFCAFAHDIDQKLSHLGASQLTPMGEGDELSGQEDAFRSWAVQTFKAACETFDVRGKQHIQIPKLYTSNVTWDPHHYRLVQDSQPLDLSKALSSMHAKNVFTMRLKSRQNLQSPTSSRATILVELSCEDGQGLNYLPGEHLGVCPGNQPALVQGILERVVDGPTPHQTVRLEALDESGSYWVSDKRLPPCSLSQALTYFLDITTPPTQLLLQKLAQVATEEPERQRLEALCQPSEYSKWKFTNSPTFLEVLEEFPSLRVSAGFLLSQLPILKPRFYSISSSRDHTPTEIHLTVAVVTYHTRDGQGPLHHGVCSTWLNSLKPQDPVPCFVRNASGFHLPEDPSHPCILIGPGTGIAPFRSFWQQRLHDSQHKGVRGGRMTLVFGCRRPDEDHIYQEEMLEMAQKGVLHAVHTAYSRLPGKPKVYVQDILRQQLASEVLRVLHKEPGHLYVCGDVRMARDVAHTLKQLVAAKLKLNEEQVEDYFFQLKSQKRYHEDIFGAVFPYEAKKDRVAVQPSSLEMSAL
Nitric oxide synthase 1 (Homo sapiens), sequence (P29475 whole entry): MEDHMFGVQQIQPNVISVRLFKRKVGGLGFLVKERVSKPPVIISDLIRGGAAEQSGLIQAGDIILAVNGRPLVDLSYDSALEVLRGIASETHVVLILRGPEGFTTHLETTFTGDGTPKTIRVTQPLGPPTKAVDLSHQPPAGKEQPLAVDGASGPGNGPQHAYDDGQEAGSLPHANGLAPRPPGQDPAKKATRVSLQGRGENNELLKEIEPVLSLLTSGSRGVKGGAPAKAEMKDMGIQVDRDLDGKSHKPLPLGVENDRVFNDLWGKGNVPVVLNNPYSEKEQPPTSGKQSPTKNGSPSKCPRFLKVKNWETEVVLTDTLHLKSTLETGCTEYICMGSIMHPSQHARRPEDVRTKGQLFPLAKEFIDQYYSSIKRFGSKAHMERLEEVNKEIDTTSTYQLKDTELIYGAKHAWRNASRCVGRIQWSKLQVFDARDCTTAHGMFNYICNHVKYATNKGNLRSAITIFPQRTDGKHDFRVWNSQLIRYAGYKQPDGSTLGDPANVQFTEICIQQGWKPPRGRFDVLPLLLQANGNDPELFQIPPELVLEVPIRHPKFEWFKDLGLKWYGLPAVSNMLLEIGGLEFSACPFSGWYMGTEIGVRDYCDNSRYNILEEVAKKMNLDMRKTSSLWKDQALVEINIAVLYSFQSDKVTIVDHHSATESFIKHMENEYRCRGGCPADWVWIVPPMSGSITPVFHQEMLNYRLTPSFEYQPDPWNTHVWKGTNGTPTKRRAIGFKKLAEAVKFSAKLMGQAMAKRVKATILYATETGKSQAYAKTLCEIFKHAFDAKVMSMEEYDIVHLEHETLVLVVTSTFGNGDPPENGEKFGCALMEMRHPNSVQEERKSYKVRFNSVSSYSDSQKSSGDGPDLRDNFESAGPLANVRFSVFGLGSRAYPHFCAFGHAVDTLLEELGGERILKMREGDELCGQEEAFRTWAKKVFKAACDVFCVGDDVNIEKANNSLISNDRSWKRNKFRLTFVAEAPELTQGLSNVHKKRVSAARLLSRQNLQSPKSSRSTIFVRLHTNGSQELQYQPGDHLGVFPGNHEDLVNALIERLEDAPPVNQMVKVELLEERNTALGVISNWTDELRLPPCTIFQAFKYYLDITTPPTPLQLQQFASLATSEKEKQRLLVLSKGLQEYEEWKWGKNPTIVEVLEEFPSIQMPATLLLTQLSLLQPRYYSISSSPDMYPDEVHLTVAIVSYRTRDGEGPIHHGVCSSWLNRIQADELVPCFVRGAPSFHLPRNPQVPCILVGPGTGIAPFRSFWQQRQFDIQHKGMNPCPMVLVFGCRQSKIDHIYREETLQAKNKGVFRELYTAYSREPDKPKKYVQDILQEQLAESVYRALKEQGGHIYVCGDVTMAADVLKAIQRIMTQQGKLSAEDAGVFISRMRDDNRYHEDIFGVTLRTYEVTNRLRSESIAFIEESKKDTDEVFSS
T2 sequence (O94760 whole entry): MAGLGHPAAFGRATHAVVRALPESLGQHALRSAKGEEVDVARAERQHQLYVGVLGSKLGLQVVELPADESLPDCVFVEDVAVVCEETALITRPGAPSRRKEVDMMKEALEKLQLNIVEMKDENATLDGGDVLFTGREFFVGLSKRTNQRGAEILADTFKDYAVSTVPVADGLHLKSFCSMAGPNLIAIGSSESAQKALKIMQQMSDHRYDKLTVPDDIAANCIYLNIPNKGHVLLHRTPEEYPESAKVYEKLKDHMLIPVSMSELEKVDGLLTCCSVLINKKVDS

Compound | inhibition (Arginase-1 (Bos taurus)) [%] | Ki [1] [µM] | inhibition [2] [%] | inhibition [3] [%] | inhibition [4] [%] | other results
CCCCCNC(=N)NCCOC | 15 | 2810 | 0 | 21 | 0 | 
COCCNC(=N)NCCC(C)C | 20 | 2760 | 0 | 4 | 19 | 
COCCCC(=N)NCCCCN | 14 |  | 7 | 15 | 36 | inhibition [5]: < 20%
COCCC(=N)NCCCCN | 22 | 1450 | 19 | 16 | 28 | 
COCCNC(=N)NCCCCC(=O)O | 35 | 489 | 5 | 2 | 13 | 
COCCN/C(=N/O)NCCCCN |  |  |  |  |  | Activity [6]: Active; Drug metabolism [7]: Metabolite_Detected; Drug metabolism [8]: Metabolite_Detected; Stability [9]: Stable; Drug metabolism [10]: Metabolite_Detected; Activity (HEK-293T [11]): Non-Toxic; Activity (HEK-293T [12]): Non-Toxic
COCCNC(=N)NCCC[C@H](N)C(=O)NS(C)(=O)=O |  | 1 |  |  |  | 
C=CCCNC(=N)NCCCCN | 0 | 59 | 5 | 23 | 35 | 
COCCNC(=N)NCCC[C@H](N)C(=O)O | 29 |  |  | 0 |  | 
COCCNC(=N)NCCCCN | 11 |  | 0 | 0 | 13 | Activity (HEK-293T [11]): Non-Toxic; Activity (HEK-293T [12]): Non-Toxic
COCC(=N)NCCCCN | 21 | 983 | 78 | 42 | 44 | 

The next lines start with results.

inhibition (Arginase-1 (Bos taurus)) [%] | Ki [1] [µM] | inhibition [2] [%] | inhibition [3] [%] | inhibition [4] [%] | Compound | other results
76 |  |  |  |  | C=CCC(=N)NCCC[C@H](N)C(=O)O | 
 | 1.3 |  |  |  | N=C(CCl)NCCC[C@H](N)C(=O)O | 
< 20 |  | < 20 | < 20 | < 20 | COCCCC(=N)NCC[C@H](N)C(=O)O | inhibition [5]: < 20%
22 | 73 | 93 | 75 | 89 | COCC(=N)NCCC[C@H](N)C(=O)O | 
6 | 768 | 99 | 100 | 56 | C=CCC(=N)NCCCCN | 
70 |  |  |  |  | C=CCCNC(=N)NCCC[C@H](N)C(=O)O | 
43 | 9 | 65 | 50 | 54 | COCCC(=N)NCCC[C@H](N)C(=O)O | 
20 | 156 | 35 | 26 | 29 | COCCCC(=N)NCCC[C@H](N)C(=O)O | 

— ChEMBL document CHEMBL4376856, “Discovery of N-(4-Aminobutyl)-N'-(2-methoxyethyl)guanidine as the First Selective, Nonamino Acid, Catalytic Site Inhibitor of Human Dimethylarginine Dimethylaminohydrolase-1 (hDDAH-1)” (J Med Chem, 2020)
